Screening results deposited in PubChem by Sanford-Burnham Center for Chemical Genomics.
bIAP inh – blocks bovine intestinal alkaline phosphatase activity. AID 1019. inhibition, % at 20 µM. 190,000 tested, under 10 active. purified bovine IAP, CDP-star luminescence, 30 min;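 active = over 50% inhibition of intestinal alkaline phosphatase at 20 µM in the single-dose screen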
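Assay system: bovine IAP enzyme; medium: DEA buffer 100 mM, pH 9.8, with MgCl2 1.0 mM, ZnCl2 0.02 mM; doses: 20 µM single dose; incubation: enzyme reaction for 30 min at room temperature; detection: CDP-star luminescence signal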
bIAP act – increases bovine intestinal alkaline phosphatase activity; purified bovine IAP, CDP-star luminescence, 30 min; active compounds read high; fold of DMSO-control signal, blank-subtracted; activation factor at 20 µM; actives 0.17% (n = 200,000);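 active = activation factor of 2 or more at 20 µM, a signal rise over negative controls twice the positive control's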
hIAP activ – increases human intestinal alkaline phosphatase activity | P09923 | purified human IAP, CDP-Star luminescence, 30 min; active compounds read high; 1 = vehicle-only enzyme, 0 = enzyme-free background | AID 2524 | activation factor at 10 µM | actives 0.16% (n = 330,000);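 active = activation factor of the enzyme at least 2-fold when tested at 20 µM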
Target sequence (P09923 whole entry, looked up): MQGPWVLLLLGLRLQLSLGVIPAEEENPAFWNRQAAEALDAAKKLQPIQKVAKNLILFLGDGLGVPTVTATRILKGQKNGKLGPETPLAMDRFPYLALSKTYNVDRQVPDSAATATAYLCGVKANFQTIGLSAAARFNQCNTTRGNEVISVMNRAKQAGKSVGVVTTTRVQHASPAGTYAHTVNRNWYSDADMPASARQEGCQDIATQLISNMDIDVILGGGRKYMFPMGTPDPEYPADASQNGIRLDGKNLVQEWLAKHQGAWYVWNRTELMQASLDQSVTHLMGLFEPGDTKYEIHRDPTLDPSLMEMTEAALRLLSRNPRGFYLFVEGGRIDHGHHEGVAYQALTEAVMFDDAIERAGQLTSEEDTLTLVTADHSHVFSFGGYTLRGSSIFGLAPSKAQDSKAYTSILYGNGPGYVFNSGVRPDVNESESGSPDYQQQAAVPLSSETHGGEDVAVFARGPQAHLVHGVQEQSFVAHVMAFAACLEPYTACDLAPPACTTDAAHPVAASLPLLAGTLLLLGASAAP
mIAP activ – increases mouse intestinal alkaline phosphatase activity; muIAP, CDP-Star luminescence, 30 min; active compounds read high; 1 = vehicle-only enzyme signal, 0 = enzyme-free wells; activation factor at 10 µM; actives 0.24% (n = 330,000); AID 2805;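 active = activation factor of at least 2 at 20 µM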
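System: mouse IAP enzyme. Reagent: CDP-Star chemiluminescent phosphatase substrate. Benchmarks: DMSO wells, no-enzyme wells. Times: 30 min enzyme-substrate-compound incubation at room temperature. Detection: luminescence from enzymatic CDP-Star hydrolysis. Doses: test compounds delivered from DMSO solution.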
hIAP block – blocks human intestinal alkaline phosphatase; actives 0.12% (n = 330,000); purified IAP, CDP-Star luminescence, 30 min; P09923; inhibition, % at 10 µM;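 active = inhibition reaching a set limit with compound at 10 µM in the primary screen, cut at about 35% in these data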;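 also: plate controls were DMSO wells with enzyme for no effect and no-enzyme buffer wells for full effect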
mIAP inh – mouse IAP inhibition; actives 0.2% (n = 330,000); inhibition, % at 10 µM; AID 2806; purified mouse IAP, CDP-Star luminescence, 30 min;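 active = inhibition of at least 40% at 10 µM in the primary screen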;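 also: plate controls were DMSO with enzyme for no effect and no enzyme wells for full effect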
* hit, by the source's call; i = inactive; . = no result shown. Hits are enriched below; roughly 0.79% of the tested compounds scored in any of these assays.

SMILES	bIAP inh	bIAP act	hIAP activ	mIAP activ	hIAP block	mIAP inh
O=C1c2ccccc2S(=O)(=O)c2cc(N3CCc4ccccc4C3)ccc21	.	.	0.92	0.57	8	43*
Cc1cc(NC(=O)c2ccc(N3C(=O)CCC3=O)cc2)no1	8	0.9	1	1	0	-1
CN(C)S(=O)(=O)c1cccc(NC(=S)NC23CC4CC(CC(C4)C2)C3)c1	.	.	1.1	2.7*	-14	-174
C#CCOCCOCCOCCNc1nc(N2CCOCC2)nc(N2CCN(C(=O)CCCCCCCCCCNC(=O)[C@@H]([C@H](C)CC)n3cc(CCCCCN)nn3)CC2)n1	.	.	1.1	1.7	-8	-69
COc1cc(/C=C2\COC/C(=C\c3ccc(O)c(OC)c3)C2=O)ccc1O	.	.	0.89	0.58	11	42*
Cc1noc(C)c1NC(=O)N(C)C[C@H]1Oc2ccc(NC(=O)Nc3ccc(C(F)(F)F)cc3)cc2C(=O)N([C@H](C)CO)C[C@@H]1C	.	.	1.1	2.5*	-10	-155
Cc1cc(C)c(S(=O)(=O)N2CCOC2CNC(=O)C(=O)NCCN(C)C)c(C)c1 (stereo unspecified)	.	.	1.2	0.98	-20	2
CCOc1ccccc1NC(=O)CCNS(=O)(=O)c1ccc2[nH]c(=O)oc2c1	.	.	0.94	0.63	6	37
CCC1CCCCN1CCCNC(=O)CN1C(=O)COc2ccccc21 (stereo unspecified)	.	.	1	0.97	-2	3
O=C(O)c1ccc(CS(=O)c2cccc(C(F)(F)F)c2)o1 (stereo unspecified)	-224	3.2*	0.73	1	26	0
c1ccc(-c2cc3c(ccc4nonc43)nn2)cc1	4	1	1.2	1	-19	-4
Cc1ccc(NC(=O)C2CCN(S(=O)(=O)c3ccc(N4CCCC4=O)cc3)CC2)cc1Cl	.	.	1.8	2.6*	-81	-163
Cc1c(Cl)cccc1NC(=O)CCC(=O)N/N=C/c1ccc[nH]1	5	0.9	0.99	0.49	1	51*
Cc1cc(C)c(C(=O)Nc2ccc(Br)c(C(F)(F)F)c2)c(C)c1	-9	1.1	1.1	2.1*	-7	-114
Cc1c(Cl)cccc1NC(=S)NCc1ccccc1Cl	-6	1.1	1	2.7*	-1	-169
COc1cccc(-c2cc(C(=O)NCCCn3ccnc3)c3ccccc3n2)c1	5	0.9	0.95	0.88	5	12
CSCC[C@H](NC(=O)c1cccc(S(=O)(=O)N2CCCCCC2)c1)c1nc2ccccc2[nH]1	.	.	1.2	1.2	-19	-16
O=C(CCCN1C(=O)/C(=C/c2cccs2)SC1=S)Nc1ccc(O)c(C(=O)O)c1	4	1	.	.	.	.
CCc1ccc(C(C)NC(=S)NCc2ccc(F)cc2)cc1 (stereo unspecified)	.	.	1.4	2.1*	-41	-109
Cc1ccc(S(=O)(=O)NC(CCC(N)=O)C(=O)NCc2ccc3c(c2)OCO3)c(C)c1 (stereo unspecified)	.	.	1	1	-2	0
CCOC(=O)CN1NC2(CCCCCCC2)NC1=S	.	.	0.89	0.9	11	10
Cc1ccc(S(=O)(=O)N2CCN(Cc3cc(=O)n4ccccc4n3)CC2)c(C)c1	.	.	0.97	0.95	3	5
Cc1ccc(NC2=NC3(CCCCC3)N=C(N)N2)c(C)c1	-272	3.7*	1.5	1.1	-49	-14
COc1cc(C(=O)OCC(=O)N2CCN(C(C)=O)CC2)ccc1OCC(C)C	.	.	0.83	0.99	17	1
CCCCSCCCNC(=O)Nc1ccc(CC)cc1	49	0.5	1.1	2.5*	-7	-146
SMILES	bIAP inh	bIAP act	hIAP activ	mIAP activ	hIAP block	mIAP inh
COc1ccc(C(=O)NNC(=S)NC(=O)C(C)(C)C)cc1	-71	1.7	2.1*	1.1	-109	-6
CCCCc1c(O)nc(SCC(=O)NC(C)(C)C)n(-c2ccccc2C)c1=O	3	1	1.1	0.58	-6	42*
CCC(C)N(C(=O)CN1C(=O)NC2(CCc3ccccc32)C1=O)C1CCS(=O)(=O)C1 (stereo unspecified)	.	.	1	0.96	-4	4
CN(C)c1nc(NC(C)(C)C)nc(SCC(=O)Nc2ccccc2)n1	-7	1.1	0.95	1.2	5	-16
Cc1ccc(-n2c(SCC(N)=O)nnc2-c2cccnc2)c(C)c1	3	1	0.99	2*	1	-103
COC(=O)C1=C(C)NC(=O)NC1c1ccc(N2CCC(c3ccccc3)=N2)cc1 (stereo unspecified)	-2	1	1.2	2.2*	-21	-119
Cc1cc(C(=O)N[C@H](c2ccccc2)[C@@]2(C)C[C@@H]2[C@@H](C)C(=O)Nc2ccc3ccccc3c2)n(C)n1	7	0.9	1.2	2.1*	-15	-110
COc1ccc(N=C2NC(=O)/C(=C/c3ccco3)S2)cc1	.	.	0.9	0.75	10	25
COc1ccc2[nH]c3c(c2c1)CCN1C(=O)C(CC(=O)NC/C=C(\C)CCC=C(C)C)C[C@H](C(=O)N2CCCCC2)[C@@]31C (stereo partly specified)	.	.	.	2*	.	-100
O=C1C2C3C=CC(C3)C2C(=O)N1c1cccc(-c2nc3ccccc3o2)c1 (stereo unspecified)	-288	3.9*	1.1	1.1	-11	-10
C[C@H](NC(=O)N1CCC(Cc2ccccc2)CC1)C(=O)O	.	.	0.91	0.99	9	1
CC(=O)c1ccc(O)c(CSc2nncn2C)c1	-18	1.2	1.1	0.99	-8	1
CCCCCCc1ccc(N2C[C@H](CCCCC)[C@@H](CC(=O)NCc3ccccc3)C2=O)cc1	.	.	0.91	2.3*	9	-134
Nc1[nH]nc2nc(NCc3ccccc3)c3c(c12)CCN(Cc1ccccc1)C3	-370	4.7*	1	1.2	-1	-16
COc1ccc(S(=O)(=O)N(C)C[C@H]2Oc3ccc(NC(=O)C4CCCCC4)cc3C(=O)N([C@H](C)CO)C[C@@H]2C)cc1	.	.	1	1.4	0	-37
CN1CCC(=NNC(=O)C(=O)NC(C)(C)C)CC1	-276	3.8*	0.96	0.91	4	9
COc1ccccc1NC(=O)c1ccccc1N(Cc1ccccc1)S(C)(=O)=O	.	.	1.2	0.99	-16	1
COc1ccc(C(=O)NC(C)C2CC3CCC2C3)c(OC)c1 (stereo unspecified)	.	.	1	1	0	-1
Cc1noc(C)c1CSCC(=O)Nc1nc2c(F)cc(F)cc2s1	.	.	1.1	0.75	-6	25
COc1ccc(CNC(=S)NC(C)CCc2ccccc2)cc1 (stereo unspecified)	20	0.8	1	2.4*	-1	-140
Cc1ccc(C)c(NC(=S)NCc2ccccc2)c1	.	.	0.92	0.99	8	1
CC(C)NC(=O)CN1C(=O)c2cccc3cccc1c23	.	.	1.3	0.99	-27	1
CC(C)C(OC(=O)C1=Cc2ccccc2OC1)C(=O)NC1CCCC1 (stereo unspecified)	8	0.9	0.88	1.1	12	-6
COc1ccccc1CNS(=O)(=O)c1c(C(=O)N2CCCCC2)c(C)n(C)c1C	.	.	1	0.99	-4	1
Cc1ccccc1Cn1nc(C)c(NC(=O)C2c3ccccc3Oc3ccccc32)c1C	2	1	1.1	4.5*	-6	-349
